Casp6 inh: human caspase-6 inhibitors, primary screen, biochemical, VEID-R110 fluorescence, single point, set 2; P55212; purified caspase-6, Z-VEID-R110 cleavage fluorescence; inhibition, % at 12.5 µM; actives 0.53% (n = 350,000); AID 686996, 2013;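 active means mean inhibition across replicates at least about 35%, with every replicate also reaching that limit, limit read from the data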;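 further: 0% = median of neutral control wells and 100% = no fluorescence left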
DNMT1 block: human DNMT1 methyltransferase inhibitors, primary screen, biochemical, molecular beacon, fluorescence, HinP1I cleavage, uHTS; DNA (cytosine-5)-methyltransferase 1 (Homo sapiens), P26358; actives 0.83% (n = 360,000); AID 588458, 2011; inhibition (reported as % activation of signal), % at 10 µM
Target sequence (P26358 504-1616 limits assumed): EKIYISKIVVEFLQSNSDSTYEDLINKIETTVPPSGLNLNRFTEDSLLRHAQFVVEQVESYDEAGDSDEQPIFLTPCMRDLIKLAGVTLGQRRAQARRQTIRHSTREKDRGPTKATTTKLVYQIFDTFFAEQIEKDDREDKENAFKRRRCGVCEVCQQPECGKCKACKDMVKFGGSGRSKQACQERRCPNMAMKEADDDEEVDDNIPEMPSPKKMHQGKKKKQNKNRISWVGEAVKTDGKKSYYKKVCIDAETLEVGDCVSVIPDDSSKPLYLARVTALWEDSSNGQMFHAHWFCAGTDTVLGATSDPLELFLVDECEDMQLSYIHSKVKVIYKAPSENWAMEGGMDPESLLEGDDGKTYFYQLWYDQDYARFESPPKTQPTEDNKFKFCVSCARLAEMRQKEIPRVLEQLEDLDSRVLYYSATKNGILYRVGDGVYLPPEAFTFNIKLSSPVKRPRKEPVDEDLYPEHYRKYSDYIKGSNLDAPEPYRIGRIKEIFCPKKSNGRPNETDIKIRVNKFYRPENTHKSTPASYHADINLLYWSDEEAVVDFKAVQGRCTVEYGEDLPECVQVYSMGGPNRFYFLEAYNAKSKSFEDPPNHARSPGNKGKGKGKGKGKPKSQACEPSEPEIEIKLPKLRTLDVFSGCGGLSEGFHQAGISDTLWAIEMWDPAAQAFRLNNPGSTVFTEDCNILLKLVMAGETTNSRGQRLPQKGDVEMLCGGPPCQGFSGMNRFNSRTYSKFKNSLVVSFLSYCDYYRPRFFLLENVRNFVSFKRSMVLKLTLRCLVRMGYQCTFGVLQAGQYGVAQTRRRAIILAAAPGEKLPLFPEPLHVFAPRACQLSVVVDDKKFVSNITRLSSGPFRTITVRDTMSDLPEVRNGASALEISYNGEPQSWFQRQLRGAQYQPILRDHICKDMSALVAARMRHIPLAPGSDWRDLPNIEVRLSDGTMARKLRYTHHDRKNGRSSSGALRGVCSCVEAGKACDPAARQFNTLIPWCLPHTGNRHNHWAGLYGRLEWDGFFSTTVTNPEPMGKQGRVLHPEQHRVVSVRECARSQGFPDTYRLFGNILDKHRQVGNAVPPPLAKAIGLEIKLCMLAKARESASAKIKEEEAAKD
NSD2 HMT inh: NSD2 histone methyltransferase inhibitors, primary screen, biochemical, AlphaScreen, single concentration, set 2; actives 0.54% (n = 310,000); inhibition, % at 12.5 µM; Histone-lysine N-methyltransferase NSD2 (Homo sapiens), O96028; AID 743445, 2014; NSD2 peptide methylation, 120 min
NS3 helicase inh: inhibitors of HCV NS3 helicase, primary screen, biochemical, Cy5 molecular beacon fluorescence | Hepatitis C virus NS3 helicase | actives 0.56% (n = 290,000) | NS3 helicase DNA unwinding | AID 1800, 2009 | inhibition, % at 10.9 µM;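 active means inhibition above the mean of all tested compounds plus 3 SD, set per campaign, cut at about 35% in these data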;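 further: 0% = DMSO wells and 100% = thioflavine S control wells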
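test system = hepatitis C virus NS3 helicase domain fragment enzyme | reagent = annealed dual-labelled DNA beacon duplex, ATP-started | times = 1 h at 25 °C | detection = Cy5 fluorescence, 0 and 60 min reads | read-out basis = percent inhibition from t60/t0 fluorescence ratio | control set = DMSO and thioflavine S | replication = one well per compound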
DNMT1 inh conf: DNMT1 methyltransferase inhibitor retest, confirmation, biochemical, molecular beacon, fluorescence, single concentration. shares compounds with DNMT1 block. DNMT1 molecular beacon HinP1I cleavage. inhibition, % at 10 µM. actives 8% (n = 2,300). AID 602385, 2012;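 active means average inhibition of at least 30% in the single-concentration confirmation test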
Beacon interf: beacon fluorescence artifact counter-screen; DNMT1 molecular beacon spectral interference counterscreen, fluorescence 485/520; actives 1% (n = 2,300); activation (fluorescence interference), % at 10 µM; shares compounds with DNMT1 block;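 active means activation of at least 30% at 10 µM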;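 further: DNMT1 catalytic domain with a HinP1I cleavage step and a FAM/dabcyl DNA beacon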
Numbers without * were called inactive; . = not tested or not shown. Hits are enriched below; roughly 1.5% of the tested compounds scored in any of these assays. Unless noted, no stated cut-off is given here; in the data, active means inhibition above about 50%; inactive means the rest.

SMILES	Casp6 inh	DNMT1 block	NSD2 HMT inh	NS3 helicase inh	DNMT1 inh conf	Beacon interf
O=C(/C=C/c1ccc(Cl)cc1)NC(=S)Nc1ccc(NC(=O)c2ccco2)cc1	.	58.2*	9.6	8.9	2.0	-2.6
O=C(COC(=O)/C=C/c1cccc(C(F)(F)F)c1)NC(=O)NCc1ccccc1	1.4	3.2	-0.6	.	.	.
CCNC(=O)COC(=O)c1cc(-c2ccco2)nc2ccccc12	25.8	70.7*	0.1	29.3	12.1	3.3
CC(C)CC#Cc1cnc2c(c1)C(=O)N([C@H](C)CO)C[C@H](C)[C@H](CN(C)S(=O)(=O)c1cn(C)cn1)O2	-2.1	.	.	.	.	.
Cc1ccc(C2(C(F)(F)F)NC(=O)N3CCN=C3S2)cc1 (stereo not drawn)	.	95.0*	3.6	3.1	3.8	5.4
COc1ccc(NC(=O)c2cc(-c3ccco3)nc3ccccc23)cn1	23.5	49.4	2.3	.	1.8	0.2
O=C(CCl)N1N=C(c2ccco2)CC1c1ccco1 (stereo not drawn)	60.1*	87.5*	12.4	27.6	4.7	6.5
Cc1nnc(N/N=C/c2ccc(-c3ccc(Br)cc3)o2)n1N	-0.5	-6.5	.	-5.5	.	.
O=C(Nc1ccc(F)cc1)N1CC(=O)N2[C@H](C1)[C@H](c1ccc(Br)cc1)[C@@H]2CO	-0.3	.	.	.	.	.
Cc1cccc(/C=C/C(=O)c2cc(Br)ccc(=O)c2O)c1	.	92.7*	3.5	23.1	10.0	4.2
O=C(C[C@@H]1C=C[C@H](NC(=O)NC2CCCCC2)[C@@H](CO)O1)NCc1ccccc1	-4.4	.	.	.	.	.
O=C(Nc1ccc(N2CCOCC2)cc1)c1ccc2nc(-c3ccco3)c(-c3ccco3)nc2c1	.	3.1	1.0	8.9	.	.
CCc1nn(CC(=O)NCCCc2ccccc2)c(=O)c2cc3cc(F)ccc3n12	.	50.9*	.	-8.8	-0.1	-0.5
Cc1ccc(NC(=O)c2ccc3nc(N4CCOCC4)sc3c2)c(Cl)c1	6.9	52.5*	.	-15.5	-1.6	-3.5
Cc1nn(-c2ccc(F)cc2)c(Cl)c1/C=N/NC(=O)c1cccc(S(=O)(=O)N2CCCC2)c1	0.1	74.7*	0.0	0.2	0.2	-8.9
CCOc1ccc(NC(=S)NC(=O)/C=C/c2ccc(C)cc2)c([N+](=O)[O-])c1	.	53.3*	2.9	10.0	1.5	-4.1
Cc1ccc(C)c(-n2c3nc(=O)n(C)c(=O)c-3cc3ccccc32)c1	3.4	3.1	0.5	1.7	.	.
CN(Cc1ccccc1)S(=O)(=O)c1ccc(Cl)c(C(=O)OCC(N)=O)c1	4.4	1.1	0.4	8.3	.	.
COc1cc(CNCCc2ccccc2)cc(Br)c1OCC(=O)Nc1ccccc1C	0.4	1.0	-2.9	-54.6	.	.
CCOc1ccc(/C=N/NC(=O)c2cc3c(OC)cccc3[nH]2)cc1	1.3	83.2*	.	-11.9	3.5	-3.0
CC1=CC2=NC(=O)/C(=C\c3cccn3CCOc3ccccc3C)C(=N)N2O1	1.5	-4.2	1.1	0.9	.	.
C/C(CC(C)C)=N\NS(=O)(=O)c1ccc(C)c([N+](=O)[O-])c1	-1.2	85.8*	.	3.0	1.0	10.0
CCC(=O)N1C[C@@H](C)[C@@H](OC)CN(C)C(=O)c2cc(NC(=O)Nc3ccccc3)ccc2OC[C@@H]1C	-0.3	.	.	.	.	.
CCC(=O)Nc1ccc2c(c1)C(=O)N(C)[C@@H]1CC[C@@H](CC(=O)N3CCCCC3)O[C@@H]1CO2	-3.2	.	.	.	.	.
COc1ccccc1CNC(=O)C[C@@H]1CC[C@@H]2[C@H](COC[C@@H](O)CN2C(=O)Nc2ccccc2)O1	0.5	.	.	.	.	.
SMILES	Casp6 inh	DNMT1 block	NSD2 HMT inh	NS3 helicase inh	DNMT1 inh conf	Beacon interf
COc1ccc(NS(=O)(=O)c2ccc(Cl)c(NC(=O)c3ccccc3F)c2)cc1	1.8	0.9	0.3	.	.	.
O=C(CSc1nccc(=O)[nH]1)NCc1ccco1	42.5*	76.5*	.	1.3	2.5	-0.3
Cc1nn(Cc2ccccc2)c(C)c1NC(=O)CSc1nc(C2CC2)nc2c1cnn2-c1ccccc1	.	58.4*	1.3	0.5	5.3	-5.1
CCC(=O)N1CCCCN2[C@H](CO)[C@@H](c3ccc(C#Cc4ccccc4F)cc3)[C@@H]2C1	-3.3	.	.	.	.	.
O=C(CCc1nc2ccccc2c(=O)[nH]1)NCc1ccco1	2.6	2.1	-0.8	5.3	.	.
CCc1ccc2c(c1)c1nc(C)sc1n2CC	.	51.2*	0.1	-0.8	2.8	3.2
c1cnc2nc3c4ccccc4c4ccccc4c3nc2c1	4.4	51.5*	0.5	.	-0.5	-0.1
Cc1cc(NC(=O)CSc2cn(CCNC(=O)c3ccccc3)c3ccccc23)no1	.	71.8*	.	-3.9	7.2	-0.2
COC(=O)c1ccc(CN2CC(=O)N3[C@H](CO)[C@H](c4ccc(-c5cccnc5)cc4)[C@H]3C2)cc1	2.4	.	.	.	.	.
Cc1ccc(OCC(=O)Nc2nnc(S(=O)(=O)N3CCCCC3)s2)cc1	3.1	88.8*	8.3	7.5	12.6	0.0
CCCCOC(=O)Cn1c(=O)oc2ccc(C)cc21	-0.6	0.1	.	0.9	.	.
O=C(OCC(=O)N1N=C(c2ccc(Cl)cc2)CC1c1ccco1)c1cccnc1 (stereo not drawn)	10.8	80.7*	1.2	.	2.6	2.8
O=C1CC(c2ccco2)CC(O)=C1C=NCC1CCNCC1 (stereo not drawn)	.	66.7*	3.4	0.2	0.7	4.9
CCC(=O)N1N=C(c2ccccc2)CC1c1ccccc1 (stereo not drawn)	1.3	0.3	3.3	-0.7	.	.
CN(Cc1ccccc1)C(=O)COC(=O)c1cc([N+](=O)[O-])ccc1N1CCOCC1	0.9	110.6*	4.7	.	1.7	1.9
Cc1ccc(-c2cc(C(F)F)n3ncc(C(=O)NCc4ccco4)c3n2)cc1	.	76.5*	-0.8	1.1	0.4	-9.8
C[C@@H]1CCCCO[C@@H](CN(C)C(=O)Nc2cccc3ccccc23)[C@H](C)CN([C@H](C)CO)C(=O)c2cc(NC(=O)Nc3ccc(C(F)(F)F)cc3)ccc2O1	-3.4	.	.	.	.	.
CCCCc1nc2cc(C(=O)N3CCC[C@H]3CO)ccc2o1	-1.1	3.1	-4.7	-5.4	.	.

Screens: PubChem BioAssay, several laboratories
